Rows were chosen to be rich in hits. Some 4.7% of all compounds tested hit in one or more screens of this group.
Cl transport mod – KCC2 (human) Cl- transport modulation; Q9H2X9; KCC2 cells, thallium flux FluoZin-2 fluorescence; B-score of Tl+ flux slope (higher = more flux/activation; lower = inhibition) at 10 µM; 190,000 compounds, 2.2% hits; AID 1456;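 active means thallium flux slope and its plate-corrected score both differing from the plate sample mean at a set confidence after two filtering rounds, in either direction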;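 further: slope of fluorescence scaled to starting intensity during 10 to 20 s after thallium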
MrgX1 antagonist – blocks BAM8-22 activation of human MrgX1 receptor; Q96LB2; MRGX1-HEK293 calcium flux, Fluo-4, BAM8-22 antagonism; stronger effect = lower value; B-score at 10 µM; 310,000 compounds, 1.3% hits; AID 588676;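 active means calcium-response B-score plate-corrected more than 3 library SD below zero, starting fluorescence within 5 deviations, no agonist response on first addition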;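 further: peak minus trough fluorescence over baseline after final BAM8-22 challenge near maximal dose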
MrgX1 allo act – human MrgX1 positive allosteric modulation, primary screen; Q96LB2; MrgX1-HEK293, Fluo-4 calcium flux, FDSS; stronger effect = higher value; B-score at 10 µM; AID 588675; 310,000 compounds, 0.63% hits;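 active means plate-corrected calcium response at least 3 library SD above typical, normal starting fluorescence, not activating the receptor alone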;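 further: compound read alongside a low EC10 to EC30 dose of BAM8-22 agonist; peak minus trough fluorescence over baseline measured at the second addition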
MrgX1 agonist – activates human MrgX1 receptor signaling; 310,000 compounds, 0.44% hits; AID 588627; B-score at 10 µM; MrgX1-HEK293 cells, Fluo-4 calcium fluorescence, agonist mode; stronger effect = higher value; Q96LB2;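 active means calcium response B-score plate-corrected fluorescence ratio at least 3 library SD, with starting fluorescence B-score inside 5 SD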
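times = overnight plating, then 30 min 37 °C plus 30 min room-temperature dye loading | assay system = stable human MrgX1 HEK293 cell line | input = fifteen thousand cells per well | signal = kinetic calcium dye fluorescence, Fluo-4 NW | dosing = compound delivered in addition one of three | read-out = B-scored fluorescence response ratio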
RGS4 block – human RGS4 inhibition | P49798 | HEK293 M3R/RGS4 inducible, Fluo-4 calcium flux; stronger effect = higher value; triggered by carbachol at its EC20 | B-score at 10 µM | 310,000 compounds, 0.45% hits | AID 463165;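 active means B-score, a plate-corrected calcium signal, over three deviations above library mean, with baseline fluorescence within five deviations of library mean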;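 further: RGS4 expression induced by doxycycline in cells with stable M3 receptor; B-score is computed from the integrated fluorescence ratio over baseline after carbachol; higher B-score means a larger calcium signal and so more RGS4 inhibition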
RGS4 pot – RGS4 potentiation or activation. B-score at 10 µM. HEK293 M3R/inducible RGS4, carbachol calcium flux Fluo4; stronger effect = lower value. 310,000 compounds, 0.92% hits;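 active means B-score of the integrated calcium signal more than 4 SD below the library mean, with starting fluorescence not abnormally high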;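 further: negative B-score means reduced calcium response which marks RGS4 activation or potentiation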
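Reagent: ECmax carbachol challenge; Test system: M3R-expressing HEK293 line, RGS4 induced by doxycycline; Schedule: overnight RGS4 induction, 30 min dye load 37 °C, 20 min compound RT; Detection: calcium dye Fluo4 fluorescence; Read-out: Agonist-evoked peak-minus-minimum fluorescence over baseline, integrated ratio, B score.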
MrgX1 PAM conf – human MrgX1 positive allosteric modulation, re-confirmation; shares compounds with MrgX1 allo act; MrgX1-HEK293, Fluo-4 calcium fluorescence, FDSS; activation (ratio percentage), % at 10 µM; 1,200 compounds, 13% hits; AID 602413;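 active means ratio at least 3 SD above the weak peptide control, stable starting fluorescence, no direct agonism earlier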;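 further: compound followed by low BAM8-22 agonist challenge near EC20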
HEK293 Ca flux – counter-screen for MrgX1 antagonists: effect in parental HEK293 cells. shares compounds with MrgX1 antagonist. Fluo-4 calcium fluorescence, FDSS. fluorescence ratio F(max-min)/F0 at 10 µM. 4,000 compounds, 2% hits;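 active means duplicate-averaged calcium fluorescence ratio at least three times the standard deviation of buffer wells, a nonspecific response in parental cells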
HEK293 Ca counter – counter-screen for MrgX1 allosteric activators: effect in parental HEK293 cells. 4,000 compounds, 0.4% hits. fluorescence ratio F(max-min)/F0 at 10 µM. parental HEK293 calcium flux, Fluo-4 fluorescence ratio; stronger effect = higher value. shares compounds with MrgX1 antagonist;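 active means calcium fluorescence ratio, averaged over duplicates, at least 3 SD of the buffer-well ratio, meaning a nonspecific response in receptor-free cells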;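 further: untransfected parental HEK293 lacking MrgX1 used as counterscreen for MrgX1 allosteric activators; fluorescence change taken during the second addition on a kinetic imager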
HEK293 Ca cntr2 – counter-screen for MrgX1 activators: effect in parental HEK293 cells; shares compounds with MrgX1 antagonist; Fluo-4 calcium fluorescence (FDSS); stronger effect = higher value; fluorescence ratio F(max-min)/F0 at 10 µM; 4,000 compounds, 8.7% hits; AID 624115;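 active means calcium fluorescence ratio at least three times the spread of buffer wells, meaning a non-specific response in parental cells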
Active calls of the source: *; i = inactive; x = not tested or not shown.

SMILES	Cl transport mod	MrgX1 antagonist	MrgX1 allo act	MrgX1 agonist	RGS4 block	RGS4 pot	MrgX1 PAM conf	HEK293 Ca flux	HEK293 Ca counter	HEK293 Ca cntr2
S=c1[nH]nc([C@@H]2C[C@H]2c2ccccc2)n1-c1ccccc1Cl	0.19	i	7.7*	i	i	i	i	i	i	i
COC(=O)c1ccccc1NC(=O)COC(=O)C1CCCCC1	0.55	i	8.3*	i	i	i	i	i	i	i
Cc1ccccc1N1C(=O)C2C3C=CC(C2C1=O)N(C)C3=O (centres undefined)	-0.99	i	i	i	i	i	x	x	x	x
COc1cc(NC(=O)c2c(F)c(F)c(OC)c(F)c2F)ccc1NC(=O)c1cccs1	x	i	i	i	i	i	x	x	x	x
CN(C)CCCNC(=O)c1ccccn1	-0.15	i	i	i	i	i	x	x	x	x
Cc1cc(C)n(C(C)CNS(=O)(=O)c2ccccc2)n1 (centres undefined)	x	i	i	i	i	i	x	x	x	x
CC1=NN(C(N)=S)C(=O)C1N=Nc1ccccc1O (centres undefined)	x	i	i	i	i	i	x	x	x	x
Oc1ccc(-c2c(C3=CCCCC3)sc3ccccc23)cc1	x	i	i	i	i	i	x	x	x	x
CCc1ccc(/C=N/NC(=O)Cc2cccn2C)cc1	0.21	i	27*	i	i	i	13%*	i	i	i
O=C(CCN1CCc2ccccc2C1)Nc1ccc(F)c(F)c1	-1.2	i	25*	i	i	i	i	i	i	i
Cc1ccc(C(=O)Cn2nnc(-c3cccs3)n2)cc1	-0.079	i	i	i	i	i	x	x	x	x
COc1ccc(CC(=O)Nc2cc(=O)n(C)c(=O)n2C)cc1OC	0.45	i	6.6*	i	i	i	i	i	i	i
Cc1cc(C(=O)CN2C(=O)NC3(CCC(C)CC3)C2=O)c(C)n1C (centres undefined)	0.15	i	12*	i	i	i	i	i	i	i
CC(=O)Oc1ccc(-c2ccc(C(=O)OCC(=O)N(C)CC(=O)Nc3ccccc3Cl)cc2)cc1	x	i	i	i	i	i	x	x	x	x
Cc1ccc(C)c(OCC(=O)N(Cc2nnc(-c3ccccc3Cl)o2)C2CC2)c1	x	i	i	i	i	i	x	x	x	x
O=C(NC1CCOc2ccccc21)c1ccccn1 (centres undefined)	x	i	i	i	i	i	x	x	x	x
CC(=O)N1CCC(=NNC(=O)c2cccs2)CC1	-0.075	i	i	i	i	i	x	x	x	x
CCc1ccc(C2=NN(C(=O)CCC(=O)O)C(c3cccs3)C2)cc1 (centres undefined)	x	i	i	i	i	i	x	x	x	x
O=C(CSc1nc2ccccc2c(=O)n1CC1CCCO1)NCC1CCCO1 (centres undefined)	1.6	i	8.2*	i	i	i	i	i	i	i

Source: PubChem BioAssay (several laboratories)
